Source: PubChem BioAssay
Apaf-1 act: human Apaf-1 activation. O14727. Apaf-1 apoptosome caspase-3 activation, DEVD-Rh110 fluorescence; hits give low values. activity change, negative = activation, % at 20 µM. 0.31% of 330,000 active. AID 489031;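 active means activity change at or below -40% at 20 µM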
Target sequence (O14727 whole entry, looked up): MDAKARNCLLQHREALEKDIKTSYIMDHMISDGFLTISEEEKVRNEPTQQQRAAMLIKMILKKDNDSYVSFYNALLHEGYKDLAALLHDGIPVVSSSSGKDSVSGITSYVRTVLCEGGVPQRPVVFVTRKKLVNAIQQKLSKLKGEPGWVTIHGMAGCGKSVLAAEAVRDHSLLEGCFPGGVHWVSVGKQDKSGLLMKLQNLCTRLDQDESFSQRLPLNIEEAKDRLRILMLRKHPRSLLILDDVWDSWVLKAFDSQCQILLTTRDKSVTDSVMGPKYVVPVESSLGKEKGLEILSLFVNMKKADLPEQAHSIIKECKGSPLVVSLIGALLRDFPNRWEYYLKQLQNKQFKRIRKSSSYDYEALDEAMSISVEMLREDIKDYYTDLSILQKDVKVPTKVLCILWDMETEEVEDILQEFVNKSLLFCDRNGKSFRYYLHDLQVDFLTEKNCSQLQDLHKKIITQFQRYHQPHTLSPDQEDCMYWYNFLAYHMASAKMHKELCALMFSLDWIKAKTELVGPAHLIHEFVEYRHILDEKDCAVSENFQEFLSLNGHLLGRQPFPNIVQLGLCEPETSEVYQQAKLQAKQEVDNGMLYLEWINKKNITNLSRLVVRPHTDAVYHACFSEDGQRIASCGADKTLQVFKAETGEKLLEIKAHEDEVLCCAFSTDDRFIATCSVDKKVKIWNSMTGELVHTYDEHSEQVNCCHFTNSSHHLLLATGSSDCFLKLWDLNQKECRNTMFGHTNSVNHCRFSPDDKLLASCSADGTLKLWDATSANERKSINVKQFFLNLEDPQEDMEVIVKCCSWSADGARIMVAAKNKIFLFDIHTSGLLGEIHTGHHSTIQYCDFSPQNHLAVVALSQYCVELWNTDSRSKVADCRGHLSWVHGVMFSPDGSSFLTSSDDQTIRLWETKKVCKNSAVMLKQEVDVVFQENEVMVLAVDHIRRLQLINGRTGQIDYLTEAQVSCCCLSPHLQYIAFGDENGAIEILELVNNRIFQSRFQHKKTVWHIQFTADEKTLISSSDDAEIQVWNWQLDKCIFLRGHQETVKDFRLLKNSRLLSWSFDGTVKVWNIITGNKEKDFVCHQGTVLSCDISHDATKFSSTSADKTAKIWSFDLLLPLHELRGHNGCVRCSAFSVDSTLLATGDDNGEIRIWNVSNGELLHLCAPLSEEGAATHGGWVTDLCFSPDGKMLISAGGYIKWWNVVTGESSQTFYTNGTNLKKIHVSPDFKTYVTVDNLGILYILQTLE
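system = biochemical Apaf-1 apoptosome reconstitution | buffer or medium = 20 mM HEPES pH 7.5 with CHAPS, BSA | also added = dATP and cytochrome c as apoptosome triggers, (Z-DEVD)2-Rh110 substrate | incubation = 30 min compound preincubation and 50 min reaction, both room temperature | measured by = fluorescence, 540 nm emission, 480 nm excitation | read-out basis = Caspase-3 cleavage activity downstream of Apaf-1 activation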
Rh110 interf act: Rh110 signal interference in Apaf-1 activator counter-screen. shares compounds with Apaf-1 act. Rh110 fluorescence interference, quenched caspase reaction, Ex480/Em540. fluorescence interference (activity change), % at 20 µM, hits read low. 980 tested, under 10 active. AID 504616;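 active means mean activity change at or below -40% when tested at 20 µM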
Apaf-1 act conf: Apaf-1 (human) activation, single-dose confirmed; 5% of 980 active; activity change, negative = activation, % at 20 µM; shares compounds with Apaf-1 act; reconstituted apoptosome caspase-3 activity, DEVD-Rh110 fluorescence; hits give low values;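 active means mean activity change at or below -40%, meaning activation of 40% or more, at 20 µM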
Large screens that a line does not name were inactive (follow-up assays come after a bar, where shown). Only a sample is shown.

O=S(=O)(Nc1ccc(O)c2ccccc12)c1ccc(Br)cc1	none
O=C(CSc1ccc2nnc(-c3ccccc3)n2n1)N1CCCCC1	Apaf-1 act -113 | Rh110 interf act inactive | Apaf-1 act conf inactive
CCOc1ccc(/C=C2\SC(=S)N(CCCC(=O)NCCCN3CCOCC3)C2=O)cc1	none
Cc1cc(/C=C\c2ccc3cc(N(C)C)ccc3[n+]2C)c(C)n1-c1ccccc1	none
Cc1cnc(C(=O)Nc2ccc(C)c(S(=O)(=O)N(C)C)c2)cn1	Apaf-1 act -47 | Rh110 interf act inactive | Apaf-1 act conf inactive
O=C(O)CC1S/C(=N/N=C/c2ccc(-c3ccccc3[N+](=O)[O-])o2)NC1=O (centres undefined)	none
COc1ccc(NCc2cc3cc(OC)ccc3[nH]c2=O)cc1	none
C[C@H](NC(=O)c1ccc(C(C)(C)C)cc1)C(=O)N1CCN(C/C=C/c2ccccc2)CC1	none
CN1C[C@H](C(=O)N[C@]2(C)O[C@@]3(O)[C@@H]4CCCN4C(=O)[C@H](Cc4ccccc4)N3C2=O)CC2c3cccc4[nH]cc(c34)C[C@H]21 (some centres undefined)	none
COc1cccc(CN(C)C(=O)c2ccc(C)c(S(=O)(=O)N3CCCCC3)c2)c1	none
COc1ccc(Oc2nnc(-c3ccc(C)cc3)c3ccccc23)cc1	Apaf-1 act -172 | Rh110 interf act inactive | Apaf-1 act conf inactive
CCOC(=O)c1c(C)oc2c1C(=O)c1ccccc1C2=O	none
CC(=O)Nc1c(S(=O)(=O)c2ccccc2)c2nc3ccccc3nc2n1Cc1ccccc1	none
CCn1cc(CN2CCC(n3nccc3NC(=O)c3cccc(F)c3)CC2)cn1	Apaf-1 act -301.6
CCCCCCSc1cc(-c2nc3ccc(C)cn3c2NCCCC)ccc1OC	none
O=S(=O)(c1cccc2cccnc12)N1CCCCC1	Apaf-1 act -43.7
NC1=C(Br)C(=O)c2ccccc2C1=O	none
CN(C)S(=O)(=O)c1cccc(NC(=O)COC(=O)/C=C/c2ccco2)c1	none
CN1/C(=C\C(=O)COC(=O)c2ccc([N+](=O)[O-])o2)C(C)(C)c2ccccc21	none
CC(=O)c1c(O)cc(C)n(Cc2ccccc2)c1=O	Apaf-1 act -71.1 | Rh110 interf act inactive | Apaf-1 act conf inactive
S=C(Nc1ccc(Cl)cc1)Nc1cccc2cnccc12	none
COc1ccc(CNC(=O)CNS(=O)(=O)c2ccc(Cl)cc2)cc1	Apaf-1 act -177 | Rh110 interf act inactive | Apaf-1 act conf inactive
CSc1ncccc1C(=O)NCCc1ccc(Cl)cc1	Apaf-1 act -99 | Rh110 interf act inactive | Apaf-1 act conf inactive
COc1ccc(NC(=O)c2c[nH]n3c(=O)cc(C4CCN(C(=O)OC(C)(C)C)CC4)nc23)cc1Cl	none
O=C1CC(c2ccccc2)n2ncnc2N1 (centres undefined)	Apaf-1 act -347 | Rh110 interf act inactive | Apaf-1 act conf inactive
C=CCNC(C(=O)Nc1cccc(OC)c1)c1ccccc1 (centres undefined)	none
COc1ccc(-n2c(NC(=O)c3ccco3)c(C#N)c3nc4ccccc4nc32)cc1	none
NC(=O)C1CCN(C2=C(Cl)C(=O)c3ccccc3C2=O)CC1	none
Nc1cc(N2CCCC2)c(Cl)cc1[N+](=O)[O-]	none
S=c1[nH]c2cc(Cl)c3cccnc3c2o1	none
CCCCC(=Nc1ccc(N)cc1)C1=C(O)C(C(=O)OC)C(C)(C)CC1=O (centres undefined)	none
c1csc(Cc2nn3c(-c4n[nH]c5c4CCC5)nnc3s2)c1	none
O=c1[nH]c(=O)n(C2CCCCCC2)c(O)c1C=NCc1ccc(F)cc1	none
CN1CCN(c2cc(N3CCN(C(=O)c4ccco4)CC3)c3c4c(onc24)-c2ccccc2C3=O)CC1	none
COc1ccc2sc(-c3ccccc3OC)c(-c3ccc(OCCN(C)C)cc3)c2c1	none
CCCCCOC(=O)c1c(N)n(CCOC)c2nc3ccccc3nc12	none
Nc1cc2nc3ccccc3oc-2cc1=O	none
COc1ccc2cnn(-c3ccc(OC(F)(F)F)cc3)c(=O)c2c1OC	Apaf-1 act -49.3 | Rh110 interf act inactive | Apaf-1 act conf inactive
COc1cc(/C=C2/C(=O)N(c3ccccc3)N=C2C)ccc1OS(=O)(=O)c1ccccc1	none
COc1ccccc1-c1nnc(C2CCN(S(=O)(=O)c3cccc([N+](=O)[O-])c3)CC2)o1	Apaf-1 act -53 | Rh110 interf act inactive | Apaf-1 act conf inactive
CCOC(=O)c1c2c(n(C)c1COC)C(=O)C(=O)c1ccc(Br)cc1-2	none
